From ChEMBL document CHEMBL4184191, “Immunoproteasome inhibition and bioactivity of thiasyrbactins” (2018) come the findings set out here.

Activity calls are given as the source filed them. The rule behind the calls is not given here.

Assay [1] deals with T1, Proteasome component C5 (Homo sapiens) (UniProt P20618).
T1 sequence (whole entry): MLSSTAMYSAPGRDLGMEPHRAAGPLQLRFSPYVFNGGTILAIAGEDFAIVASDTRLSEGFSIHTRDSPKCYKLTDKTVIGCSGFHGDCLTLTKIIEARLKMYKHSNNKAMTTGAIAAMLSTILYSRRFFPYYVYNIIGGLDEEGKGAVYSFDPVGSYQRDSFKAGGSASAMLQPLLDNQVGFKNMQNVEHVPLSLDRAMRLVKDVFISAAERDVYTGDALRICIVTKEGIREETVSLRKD
Kind of assay: Inhibition of 20s constitutive proteasome caspase-like activity in human erythrocytes using […] as substrate pretreated for 2 hrs followed by substrate addition measured after 10 mins by luminescence assay. In kind it is cell-based. Summed up:
(§1)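 Purified human 20S proteasome was used: constitutive enzyme from erythrocytes, immunoproteasome from PBMCs, each at 2.2 ng/µl. It was preincubated with inhibitor (0 to 10 µM) in 10 mM HEPES pH 7.3 for 2 h at 37 °C. An equal volume of luminogenic substrate was then added ([…], […], Suc-LLVY-Glo for β5), and luminescence was read 10 min later. Runs were in triplicate, and Ki-50 values were fitted and averaged.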

Assay [2] addresses T2, Proteasome Macropain subunit MB1 (Homo sapiens) (UniProt P28074).
T2 sequence (whole entry): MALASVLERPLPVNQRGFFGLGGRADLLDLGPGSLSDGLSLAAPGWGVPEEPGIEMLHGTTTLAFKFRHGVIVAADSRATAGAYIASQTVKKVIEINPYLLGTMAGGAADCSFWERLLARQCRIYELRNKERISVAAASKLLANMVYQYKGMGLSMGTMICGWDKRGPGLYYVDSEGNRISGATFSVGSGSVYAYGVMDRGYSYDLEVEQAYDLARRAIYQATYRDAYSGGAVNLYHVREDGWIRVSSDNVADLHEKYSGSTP
Kind of assay: Inhibition of immunoproteasome chymotrypsin-like activity in human […] using Suc-LLVY-Glo as substrate pretreated for 2 hrs followed by substrate addition measured after 10 mins by luminescence assay. Format: cell-based. In short, it runs like this:
as §1

Assay [3] has as its target T1, Proteasome component C5 (Homo sapiens). Kind of assay: Inhibition of immunoproteasome caspase-like activity in human […] using […] as substrate pretreated for 2 hrs followed by substrate addition measured after 10 mins by luminescence assay. Format: cell-based. In short, it runs like this:
as §1

The target in assay [4] is T2, Proteasome Macropain subunit MB1 (Homo sapiens). Kind of assay: Inhibition of 20s constitutive proteasome chymotrypsin-like activity in human erythrocytes using Suc-LLVY-Glo as substrate pretreated for 2 hrs followed by substrate addition measured after 10 mins by luminescence assay. In kind it is cell-based. In short, it runs like this: as §1
Assay [5] has as its target Proteasome Macropain subunit (Homo sapiens) (UniProt P49721). Kind of assay: Inhibition of 20s constitutive proteasome trypsin-like activity in human erythrocytes using […] as substrate pretreated for 2 hrs followed by substrate addition measured after 10 mins by luminescence assay. In kind it is cell-based. In short, it runs like this:
as §1

Assay [6] shares this target. Kind of assay: Inhibition of immunoproteasome trypsin-like activity in human […] using […] as substrate pretreated for 2 hrs followed by substrate addition measured after 10 mins by luminescence assay. Format: cell-based. In short, it runs like this: as §1
The species entered for assay [7] is Homo sapiens. Kind of assay: Cytotoxicity against human SK-N-BE(2)C cells assessed as reduction in cell viability after 24 hrs […]. Format: functional, cell-based.
Assay [8] deals with SK-N-SH. Kind of assay: Cytotoxicity against human SK-N-SH cells assessed as reduction in cell viability after 24 hrs […]. Format: functional, cell-based.
The species entered for assay [9] is Homo sapiens. Kind of assay: Cytotoxicity against human MYCN2 cells assessed as reduction in cell viability after 24 hrs […]. Format: functional, cell-based.
Assay [10] deals with SK-N-SH. Kind of assay: Cytotoxicity against human SK-N-SH cells assessed as reduction in cell viability at 0.01 to 1 uM after 24 hrs […]. Format: functional.
Assay [11] in a line: Cytotoxicity against human MYCN2 cells assessed as reduction in cell viability at 0.01 to 1 uM after 24 hrs […]. In kind it is functional.
In assay [12] the test system is SK-N-SH. Kind of assay: Cytotoxicity against human SK-N-SH cells assessed as reduction in cell viability at 0.1 to 1 uM after 24 hrs […]. Format: functional, cell-based.
For assay [13], the species on record is Homo sapiens. Kind of assay: Cytotoxicity against human MYCN2 cells assessed as reduction in cell viability at 0.1 to 1 uM after 24 hrs by […] assay. In kind it is functional, cell-based. In short, it runs like this:
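Human neuroblastoma cells were plated overnight in RPMI with 10% heat-inactivated FBS, penicillin (100 U/ml) and streptomycin (100 µg/ml), at 37 C and 5% CO₂. They were exposed to inhibitor at 0.01, 0.1 and 1 µM for 24 h. Viability was read with MTS reagent as absorbance at 490 nm. Two independent experiments were run, each in triplicate wells (n=6), and results are expressed relative to untreated control cells.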

Assay [14] deals with T2, Proteasome Macropain subunit MB1 (Homo sapiens). Kind of assay: Stimulation of immunoproteasome chymotrypsin-like activity in human […] at 1 uM using Suc-LLVY-Glo as substrate pretreated for 2 hrs followed by substrate addition measured after 10 mins by luminescence assay. Format: cell-based.

Sequence of Proteasome Macropain subunit (Homo sapiens) (P49721 whole entry): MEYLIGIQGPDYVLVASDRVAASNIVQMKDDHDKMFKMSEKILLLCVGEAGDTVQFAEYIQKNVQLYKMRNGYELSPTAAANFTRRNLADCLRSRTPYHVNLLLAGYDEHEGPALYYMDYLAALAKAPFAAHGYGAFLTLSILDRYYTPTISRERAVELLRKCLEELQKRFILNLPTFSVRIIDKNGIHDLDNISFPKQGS

Regarding `COc1ccc(C[C@H](NC(=O)[C@H](C)NC(=O)CN2CCOCC2)C(=O)N[C@@H](Cc2ccccc2)C(=O)[C@]2(C)CO2)cc1`, the figures for the Ki50 in assay [1], in assay [2] and in assay [3] were 2.07 µM, 0.11 µM and 1.32 µM, respectively.

For `C[C@H]1/C=C/C(=O)NCC[S+]([O-])C[C@H](NC(=O)c2cnccn2)C(=O)N1` (some centres undefined), the inhibition entry in assay [4], in assay [1], in [5], in assay [2], in assay [3] and in assay [6] was “inactive” each time. Also, the result in the assay filed under Homo sapiens [7], in the assay on SK-N-SH [8] and in the assay filed under Homo sapiens [9] was inactive.

Regarding `CCCCCCCCCCCCNC(=O)N[C@H](C(=O)N[C@H]1CSCCNC(=O)/C=C/[C@H](C)NC1=O)C(C)C`, the Ki50 in [1] was above 10 µM; in assay [5] it was 1.76 µM; in [2], above 10 µM; in assay [3], above 10 µM; in [6] it was 1.39 µM. The Activity (in the assay with SK-N-SH [10]; in [11]) was 30 - 50% in each case.

As for `C[C@H]1/C=C/C(=O)NCCSC[C@H](NC(=O)c2cnccn2)C(=O)N1`, the inhibition entry in assay [4], in assay [1], in [5], in [2], in assay [3] and in [6] was “inactive” throughout. In addition, the result in the assay filed under Homo sapiens [7], with SK-N-SH [8] and in the assay listed under Homo sapiens [9] was inactive.

As for `CC(C)C[C@H](NC(=O)[C@H](Cc1ccccc1)NC(=O)c1cnccn1)B(O)O`, the Ki50 in assay [1] worked out at 0.02 µM; in assay [2], 0.01 µM; in assay [3] it was 0.03 µM. Besides, the result in the assay with SK-N-SH [12] and in the assay filed under Homo sapiens [13] was Active.

For `CCCCCCCCCCCCNC(=O)N[C@H](C(=O)N[C@H]1C[S+]([O-])CCNC(=O)/C=C/[C@H](C)NC1=O)C(C)C` (some centres undefined), the inhibition entry in assay [4], in assay [1], in assay [5], in assay [2], in assay [3] and in [6] was “inactive” in each case. Further, the outcome in the assay filed under Homo sapiens [7], with SK-N-SH [8] and in the assay listed under Homo sapiens [9] was inactive.

Turning to `CC(C)Cc1ccc([C@H](C)C(=O)N[C@H](C(=O)N[C@H]2CSCCNC(=O)/C=C/[C@H](C)NC2=O)C(C)C)cc1`, the Ki50 was above 10 µM in assay [1]; 1.07 µM in [5]; above 10 µM in [2]; above 10 µM in assay [3]; 0.74 µM in assay [6]. In addition, the result in [14] was Active.

Regarding `CC(C)[C@H](NC(=O)c1cnccn1)C(=O)N[C@H]1CSCCNC(=O)/C=C/[C@H](C)NC1=O`, the Ki50 was above 10 µM in [1]; 0.92 µM in assay [5]; above 10 µM in [2]; above 10 µM in assay [3]; 0.75 µM in [6]. In addition, the result in [14] was Active.
